Reference: ChEMBL document CHEMBL4689842, “EUbOPEN Chemogenomics Library wave 1” (2021)

System: HEK-293T
Test: Multiplex assay against HEK293T;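 on Population Tubulin-Different-Phenotype (%): share of the cells with healthy nuclei that show this phenotype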
Assay type: toxicity, cell-based
Settings: human
Method in brief: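 With compound added, live cells were imaged on a CQ1 microscope at 37°C and 5% CO2; staining with Hoechst33342, BioTracker Green Microtubule Cytoskeleton Dye, MitoTracker Red and Annexin V Alexa Fluor 680 had been done at seeding. The CellPathfinder machine-learning gating scheme split cells into Hoechst high-intensity objects or normal cells, normal cells into healthy, pyknosed or fragmented nuclei, and pyknosed cells into mitotic or apoptotic. The tubulin, mitochondrial-mass and membrane-permeability phenotypes are per cents of healthy-nucleus cells.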

[1] = 12 h, 1 µM, compound concentration 1 uM, replicate 1
[2] = 12 h, 1 µM, compound concentration 1 uM, replicate 2
[3] = 12 h, 10 µM, compound concentration 10 uM, replicate 1
[4] = 12 h, 10 µM, compound concentration 10 uM, replicate 2
[5] = 24 h, 1 µM, compound concentration 1 uM, replicate 1
[6] = 24 h, 1 µM, compound concentration 1 uM, replicate 2
[7] = 24 h, 10 µM, compound concentration 10 uM, replicate 1
[8] = 24 h, 10 µM, compound concentration 10 uM, replicate 2
[9] = 48 h, 1 µM, compound concentration 1 uM, replicate 1
[10] = 48 h, 1 µM, compound concentration 1 uM, replicate 2
[11] = 48 h, 10 µM, compound concentration 10 uM, replicate 1
[12] = 48 h, 10 µM, compound concentration 10 uM, replicate 2

## CCCCCNC(=N)N/N=C/c1c[nH]c2ccc(OC)cc12.O=C(O)/C=C\C(=O)O [TEGASEROD MALEATE]
[1]
  Population Apoptotic (%): 45%
  Population Fragmented Nuclei (%): 20%
  Population Healthy Nuclei (%): 42%
  Population Hoechst High Intensity Objects (%): 16%
  Population Membrane Permeable-Phenotype (%): 4%
  Population Mitochondria Different-Phenotype (%): 88%
  Population Mitotic Cells (%): 54%
  Population Normal (%): 83%
  Population Pyknosed Nuclei (%): 36%
  Population Tubulin-Different-Phenotype (%): 52%
  Total Cell Count: 192
[2]
  Population Apoptotic (%): 24%
  Population Fragmented Nuclei (%): 4%
  Population Healthy Nuclei (%): 35%
  Population Hoechst High Intensity Objects (%): 1%
  Population Membrane Permeable-Phenotype (%): 9%
  Population Mitochondria Different-Phenotype (%): 50%
  Population Mitotic Cells (%): 75%
  Population Normal (%): 98%
  Population Pyknosed Nuclei (%): 59%
  Population Tubulin-Different-Phenotype (%): 48%
  Total Cell Count: 204
[3]
  Population Apoptotic (%): 51%
  Population Fragmented Nuclei (%): 27%
  Population Healthy Nuclei (%): 0%
  Population Hoechst High Intensity Objects (%): 27%
  Population Membrane Permeable-Phenotype (%): 0%
  Population Mitochondria Different-Phenotype (%): 0%
  Population Mitotic Cells (%): 48%
  Population Normal (%): 72%
  Population Pyknosed Nuclei (%): 72%
  Population Tubulin-Different-Phenotype (%): 0%
  Total Cell Count: 295
[4]
  Population Apoptotic (%): 96%
  Population Fragmented Nuclei (%): 15%
  Population Healthy Nuclei (%): 3%
  Population Hoechst High Intensity Objects (%): 29%
  Population Mitotic Cells (%): 3%
  Population Normal (%): 70%
  Population Pyknosed Nuclei (%): 81%
  Population Tubulin-Different-Phenotype (%): 100%
  Total Cell Count: 93
[5]
  Population Apoptotic (%): 46%
  Population Fragmented Nuclei (%): 15%
  Population Healthy Nuclei (%): 60%
  Population Hoechst High Intensity Objects (%): 13%
  Population Membrane Permeable-Phenotype (%): 1%
  Population Mitochondria Different-Phenotype (%): 83%
  Population Mitotic Cells (%): 53%
  Population Normal (%): 86%
  Population Pyknosed Nuclei (%): 23%
  Population Tubulin-Different-Phenotype (%): 46%
  Total Cell Count: 196
[6]
  Population Apoptotic (%): 24%
  Population Fragmented Nuclei (%): 4%
  Population Healthy Nuclei (%): 54%
  Population Hoechst High Intensity Objects (%): 3%
  Population Membrane Permeable-Phenotype (%): 7%
  Population Mitochondria Different-Phenotype (%): 46%
  Population Mitotic Cells (%): 75%
  Population Normal (%): 96%
  Population Pyknosed Nuclei (%): 40%
  Population Tubulin-Different-Phenotype (%): 43%
  Total Cell Count: 260
[7]
  Population Apoptotic (%): 54%
  Population Fragmented Nuclei (%): 31%
  Population Healthy Nuclei (%): 0%
  Population Hoechst High Intensity Objects (%): 35%
  Population Membrane Permeable-Phenotype (%): 100%
  Population Mitochondria Different-Phenotype (%): 100%
  Population Mitotic Cells (%): 45%
  Population Normal (%): 64%
  Population Pyknosed Nuclei (%): 68%
  Population Tubulin-Different-Phenotype (%): 0%
  Total Cell Count: 288
[8]
  Population Apoptotic (%): 97%
  Population Fragmented Nuclei (%): 25%
  Population Healthy Nuclei (%): 27%
  Population Hoechst High Intensity Objects (%): 13%
  Population Membrane Permeable-Phenotype (%): 23%
  Population Mitochondria Different-Phenotype (%): 9%
  Population Mitotic Cells (%): 2%
  Population Normal (%): 86%
  Population Pyknosed Nuclei (%): 46%
  Population Tubulin-Different-Phenotype (%): 85%
  Total Cell Count: 89
[9]
  Population Fragmented Nuclei (%): 9%
  Population Healthy Nuclei (%): 77%
  Population Hoechst High Intensity Objects (%): 8%
  Population Membrane Permeable-Phenotype (%): 0%
  Population Mitochondria Different-Phenotype (%): 38%
  Population Normal (%): 91%
  Population Pyknosed Nuclei (%): 12%
  Population Tubulin-Different-Phenotype (%): 30%
  Total Cell Count: 290
[10]
  Population Apoptotic (%): 33%
  Population Fragmented Nuclei (%): 7%
  Population Healthy Nuclei (%): 78%
  Population Hoechst High Intensity Objects (%): 4%
  Population Membrane Permeable-Phenotype (%): 5%
  Population Mitochondria Different-Phenotype (%): 21%
  Population Mitotic Cells (%): 66%
  Population Normal (%): 95%
  Population Pyknosed Nuclei (%): 14%
  Population Tubulin-Different-Phenotype (%): 42%
  Total Cell Count: 411
[11]
  Population Apoptotic (%): 58%
  Population Fragmented Nuclei (%): 36%
  Population Healthy Nuclei (%): 0%
  Population Hoechst High Intensity Objects (%): 31%
  Population Membrane Permeable-Phenotype (%): 0%
  Population Mitochondria Different-Phenotype (%): 0%
  Population Mitotic Cells (%): 41%
  Population Normal (%): 68%
  Population Pyknosed Nuclei (%): 63%
  Population Tubulin-Different-Phenotype (%): 0%
  Total Cell Count: 277
[12]
  Population Apoptotic (%): 100%
  Population Fragmented Nuclei (%): 32%
  Population Healthy Nuclei (%): 47%
  Population Hoechst High Intensity Objects (%): 6%
  Population Membrane Permeable-Phenotype (%): 17%
  Population Mitochondria Different-Phenotype (%): 28%
  Population Mitotic Cells (%): 0%
  Population Normal (%): 93%
  Population Pyknosed Nuclei (%): 20%
  Population Tubulin-Different-Phenotype (%): 65%
  Total Cell Count: 79
